These results are taken from PMC4885513 (The Journal of Pharmacology and Experimental Therapeutics, 2016).

The target of series [1] is α1β1γ2S receptors (Rattus norvegicus, UniProt P15431+P62813). In words: IGABA enhancement. The settings on record: for Emax: read-out: maximal IGABA enhancement (Emax); for Hill-coefficient (nH): α1β1γ2S, GABA EC3-7, Xenopus oocytes. The series is classed as cell-based. A digest of the protocol:
(§1)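 Rat α1, β1/β2/β3 and γ2S cRNAs (100–2000 ng/μl/subunit, about 10–50 nl) were injected into collagenase-treated stage V–VI Xenopus oocytes held at 18°C in ND96. The α:β:γ ratio was 1:1:10 for β2 and β3 and 3:1:10 for β1. Recordings used two-electrode voltage clamp at −70 mV in a HEPES bath at pH 7.4. Compound (≤500 µM, DMSO matched) was applied with per-oocyte GABA EC3–7 by fast perfusion. Oocytes above 5 µA were excluded. Enhancement = I(GABA+Comp)/IGABA − 1, Hill-fitted for EC50, Emax and nH; ≥3 oocytes, ≥2 batches.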

The subject of series [2] is pentylenetetrazole (PTZ)-induced seizure threshold. To be noted: 3 mg/kg i.p., 30 min before test; ref Hintersteiner et al. (2014); cited from earlier work.
For series [3], the target named is T1, α1β3γ2S receptors (Rattus norvegicus, UniProt P62813+P63079). The settings on record: GABA EC3-7, Xenopus oocytes, ref Luger et al. (2015); cited from earlier work.
Series [4] deals with locomotor activity. The experiment in a line: Open-field test. The class given is in vivo, male C57BL/6N mice. To be noted: for total distance covered in the open field test: 30 min before test, 10 min test, control 38.3 ± 1.5 m.
For series [5], the system named is GABAA channels. The settings on record: ref Khom et al., 2007; cited from earlier work.
Series [6] addresses α1β2γ2S receptors (Rattus norvegicus, UniProt P62813+P63138). The experiment in a line: IGABA enhancement. The series is classed as cell-based. The settings on record: for Emax: read-out: maximal IGABA enhancement (Emax); for Hill-coefficient (nH): α1β2γ2S, GABA EC3-7, Xenopus oocytes. A digest of the protocol:
as §1

In series [7] the test system is pentylenetetrazole (PTZ)-induced seizure threshold. The experiment in a line: PTZ-induced seizure threshold. The class given is in vivo, male C57BL/6N mice. To be noted: for PTZ-induced seizure threshold: 30 min before test, saline control 40.4 ± 1.4. A digest of the protocol:
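Male C57BL/6N mice aged 3–6 months received compound i.p. 30 min before testing. Vehicle was 0.9% NaCl with 10% DMSO and 3% Tween 80. PTZ (10 mg/ml in saline, pH 7.4) was infused into the tail vein at 100 µl/min in freely moving animals until seizure onset. Threshold was the infused PTZ dose per body weight (mg/kg). ≥3 mice per point; one-way ANOVA with Bonferroni.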

In series [8] the target is T1, α1β3γ2S receptors. In words: IGABA enhancement. The class given is cell-based. The settings on record: for Emax: read-out: maximal IGABA enhancement (Emax); for Hill-coefficient (nH): GABA EC3-7, Xenopus oocytes. An outline of the steps: as §1

“Also recorded” adds a separate entry of the source. Like-named read-outs stand apart in the source and are kept apart here. A value given as a limit tells only on which side of the number the result lay.

T1 sequence (P63079 26-473): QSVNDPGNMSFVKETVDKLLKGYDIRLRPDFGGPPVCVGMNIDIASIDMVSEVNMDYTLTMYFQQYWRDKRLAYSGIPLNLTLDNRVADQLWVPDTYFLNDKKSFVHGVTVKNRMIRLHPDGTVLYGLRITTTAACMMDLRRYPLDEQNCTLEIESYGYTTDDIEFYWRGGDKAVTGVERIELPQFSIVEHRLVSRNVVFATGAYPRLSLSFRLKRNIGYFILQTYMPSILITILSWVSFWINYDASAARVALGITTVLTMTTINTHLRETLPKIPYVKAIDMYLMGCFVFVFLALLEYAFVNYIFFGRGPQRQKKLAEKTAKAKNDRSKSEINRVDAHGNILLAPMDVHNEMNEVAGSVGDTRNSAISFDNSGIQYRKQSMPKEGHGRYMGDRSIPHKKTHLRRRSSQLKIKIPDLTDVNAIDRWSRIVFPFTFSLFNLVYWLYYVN
T1 sequence (P62813 28-455): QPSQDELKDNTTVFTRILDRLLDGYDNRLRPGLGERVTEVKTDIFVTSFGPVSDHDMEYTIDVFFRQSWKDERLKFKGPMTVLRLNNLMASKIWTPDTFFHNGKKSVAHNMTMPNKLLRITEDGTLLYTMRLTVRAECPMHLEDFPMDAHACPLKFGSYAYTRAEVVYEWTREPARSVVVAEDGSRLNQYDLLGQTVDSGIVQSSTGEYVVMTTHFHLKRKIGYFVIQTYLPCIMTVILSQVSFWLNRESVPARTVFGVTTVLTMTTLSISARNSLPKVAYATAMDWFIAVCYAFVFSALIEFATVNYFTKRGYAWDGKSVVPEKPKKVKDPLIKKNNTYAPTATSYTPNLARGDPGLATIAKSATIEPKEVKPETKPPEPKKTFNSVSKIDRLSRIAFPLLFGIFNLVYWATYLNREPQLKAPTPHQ
T1 sequence (P18508 39-466 partner): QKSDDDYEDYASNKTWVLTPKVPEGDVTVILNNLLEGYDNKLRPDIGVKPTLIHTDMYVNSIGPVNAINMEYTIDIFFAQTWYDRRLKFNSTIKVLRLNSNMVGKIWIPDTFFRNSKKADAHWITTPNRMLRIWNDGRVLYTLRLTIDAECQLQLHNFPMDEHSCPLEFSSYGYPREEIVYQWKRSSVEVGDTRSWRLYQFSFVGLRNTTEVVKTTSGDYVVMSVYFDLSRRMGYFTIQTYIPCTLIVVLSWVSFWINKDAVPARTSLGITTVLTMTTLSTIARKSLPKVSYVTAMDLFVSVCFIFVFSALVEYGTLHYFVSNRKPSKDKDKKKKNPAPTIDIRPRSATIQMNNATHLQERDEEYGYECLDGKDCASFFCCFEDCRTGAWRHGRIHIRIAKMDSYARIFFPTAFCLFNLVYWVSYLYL
Sequence of α1β2γ2S receptors (P63138 25-474 limits assumed): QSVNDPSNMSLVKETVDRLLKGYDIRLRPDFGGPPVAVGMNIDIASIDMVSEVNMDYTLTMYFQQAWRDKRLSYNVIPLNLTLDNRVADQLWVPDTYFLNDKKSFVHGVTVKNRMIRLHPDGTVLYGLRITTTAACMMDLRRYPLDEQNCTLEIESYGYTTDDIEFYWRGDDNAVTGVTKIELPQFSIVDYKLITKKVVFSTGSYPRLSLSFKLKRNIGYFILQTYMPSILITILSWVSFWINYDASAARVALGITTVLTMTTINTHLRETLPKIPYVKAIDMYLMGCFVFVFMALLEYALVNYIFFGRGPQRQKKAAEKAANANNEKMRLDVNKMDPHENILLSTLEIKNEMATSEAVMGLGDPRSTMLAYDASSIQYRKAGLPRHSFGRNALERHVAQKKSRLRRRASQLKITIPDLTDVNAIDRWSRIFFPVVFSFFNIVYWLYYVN
Sequence of α1β2γ2S receptors (P62813 28-455): as the sequence (P62813 28-455) above
Sequence of α1β2γ2S receptors (P18508 39-466 partner): as the sequence (P18508 39-466 partner) above
Sequence of α1β1γ2S receptors (P15431 26-474): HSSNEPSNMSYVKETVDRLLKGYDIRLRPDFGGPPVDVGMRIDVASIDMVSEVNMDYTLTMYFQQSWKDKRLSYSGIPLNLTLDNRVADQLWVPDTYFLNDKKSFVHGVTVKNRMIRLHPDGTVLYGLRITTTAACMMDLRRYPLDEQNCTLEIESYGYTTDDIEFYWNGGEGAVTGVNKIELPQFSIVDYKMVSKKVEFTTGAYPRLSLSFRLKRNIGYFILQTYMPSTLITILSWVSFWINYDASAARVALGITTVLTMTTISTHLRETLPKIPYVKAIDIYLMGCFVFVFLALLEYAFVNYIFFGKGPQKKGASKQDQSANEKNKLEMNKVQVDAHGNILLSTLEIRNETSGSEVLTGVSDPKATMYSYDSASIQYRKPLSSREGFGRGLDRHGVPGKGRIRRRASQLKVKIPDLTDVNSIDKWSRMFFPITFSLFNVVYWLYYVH
Sequence of α1β1γ2S receptors (P62813 28-455): as the sequence (P62813 28-455) above
Sequence of α1β1γ2S receptors (P18508 39-466 partner): as the sequence (P18508 39-466 partner) above

Take `CC1=C2[C@H](/C=C(\C)C(=O)O)CC[C@@H](C)[C@H]2CC1` [VA, Valerenic acid, reference compound]: the concentration for a half-maximal effect (EC50) came to 74.4 ± 19.3 µM in series [1] and 23.1 ± 4.2 µM in series [6]. For the same compound, the Emax in series [1] was 111 ± 16%; in series [6], 721 ± 68%. In addition, the “Hill-coefficient (nH)” value in series [1] is listed as 1.6 ± 0.5; in series [3], 1.5 ± 0.3; in series [6], 1.4 ± 0.2. In addition, the PTZ-induced seizure threshold was 47.7 ± 1.4 mg/kg PTZ in series [2], 49.0 ± 1.8 mg/kg PTZ in series [7] (10 mg/kg i.p.) and 43.4 ± 1.8 mg/kg PTZ in series [7] (30 mg/kg i.p.). Besides, the “total distance covered in the open field test” value (from here on “total distance covered”) in series [4] (1 mg/kg i.p.) turned out to be 34.9 ± 1.3 m; in series [4] (3 mg/kg i.p.), 38.7 ± 2.1 m; in series [4] (10 mg/kg i.p.) it was 38.0 ± 1.4 m; in series [4] (30 mg/kg i.p.), 37.6 ± 2.5 m. The “effect on locomotor activity vs control” value in series [4] (any tested dose i.p.) is recorded as “did not differ significantly”. The “concentration directly activating GABAA channels in the absence of GABA” value in series [5] is at least 30 µM. For the same compound, the “effect on PTZ-induced seizure threshold” value in series [7] (doses <3 mg/kg body weight i.p.) is “did not alter seizure threshold”.

In the case of `CC1=C2[C@H](/C=C(\C)C(N)=O)CC[C@@H](C)[C@H]2CC1` [VA-A, (E)-3-((4S,7R,7aR)-3,7-dimethyl-2,4,5,6,7,7a-hexahydro-1H-inden-4-yl)-2-methylacrylamide], the concentration for a half-maximal effect (EC50) turned out to be 66.6 ± 34.6 µM in series [1], 7.5 ± 1.8 µM in series [8] and 14 ± 2.2 µM in series [6]. Besides, the Emax in series [1] came out at 218 ± 78%; in series [8], 972 ± 69%. The “Hill-coefficient (nH)” value in series [1] came out at 1.8 ± 0.6; in series [8] (α1β3γ2S) it was 1.5 ± 0.2; in series [6], 1.4 ± 0.2. Further, the “total distance covered” value in series [4] (10 mg/kg i.p.) is listed as 29.9 ± 2.6 m; in series [4] (30 mg/kg i.p.), 23.5±2.2 m. In addition, the “effect on locomotor activity vs control” value is reported as “did also not affect the total distance covered” in series [4] (doses of 1 and 3 mg/kg i.p.); “reduced locomotion; also recorded: reduced locomotor activity” in series [4] (doses ≥10 mg/kg i.p., 10 mg/kg). For the same compound, the figures for the PTZ-induced seizure threshold in series [7] (3 mg/kg i.p.), in series [7] (10 mg/kg i.p.) and in series [7] (30 mg/kg i.p.) were 57.9 ± 1.9 mg/kg PTZ, 55.4 ± 0.7 mg/kg PTZ and 50.6 ± 2.2 mg/kg PTZ, respectively.

`CC1=C2[C@H](/C=C(\C)C#N)CC[C@@H](C)[C@H]2CC1` [VA-CN, (E)-3-((4S,7R,7aR)-3,7-dimethyl-2,4,5,6,7,7a-hexahydro-1H-inden-4-yl)-2-methylacrylonitrile]: the EC50 in series [1] was found to be 73 ± 38.7 µM; in series [8] it was 42.4 ± 15.8 µM; in series [6], 56.5 ± 13.3 µM. The Emax in series [1] was 55 ± 14%; in series [8], 522 ± 114%; in series [6], 765 ± 117%. In addition, the “Hill-coefficient (nH)” value was determined as 1.7 ± 0.7 in series [1], 2.1 ± 0.8 in series [8] (α1β3γ2S) and 2.5 ± 0.7 in series [6]. Also, the “total distance covered” value in series [4] (30 mg/kg i.p.) was determined as 31.5±1.5 m. Also, the “effect on locomotor activity vs control” value in series [4] (low doses (≤10 mg/kg) i.p.) is reported as “did not affect locomotor activity”. In addition, the PTZ-induced seizure threshold in series [7] (10 mg/kg i.p.) turned out to be 51.1 ± 0.6 mg/kg PTZ.

For `CCN(CC)C(=O)/C(C)=C/[C@@H]1CC[C@@H](C)[C@H]2CCC(C)=C12` [VA-DEA, (E)-3-((4S,7R,7aR)-3,7-dimethyl-2,4,5,6,7,7a-hexahydro-1H-inden-4-yl)-N,N-diethyl-2-methylacrylamide], the values for the EC50 in series [1], in series [8] and in series [6] were 97.2 ± 33.8 µM, 80.8 ± 31.3 µM and 54.4 ± 11.1 µM, respectively. Besides, the results for the Emax in series [1], in series [8] and in series [6] were 318 ± 84%, 374 ± 102% and 573 ± 33%, respectively. Besides, the “Hill-coefficient (nH)” value in series [1] came to 1.8 ± 0.3; in series [8] (α1β3γ2S), 1.9 ± 0.5; in series [6] it was 1.6 ± 0.3. Moreover, in series [4] (any tested dose i.p.), the “effect on locomotor activity vs control” value is “did not reveal any significantly different behavior”. For the same compound, the PTZ-induced seizure threshold in series [7] (30 mg/kg i.p.) stood at 48.7±1.7 mg/kg PTZ.

Take `CC1=C2[C@H](/C=C(\C)C(=O)N(C)C)CC[C@@H](C)[C@H]2CC1` [VA-DMA, (E)-3-((4S,7R,7aR)-3,7-dimethyl-2,4,5,6,7,7a-hexahydro-1H-inden-4-yl)-N,N,2-trimethylacrylamide]: the results for the EC50 in series [1], in series [8] and in series [6] were 52.5 ± 20.1 µM, 48 ± 16 µM and 63.9 ± 23.7 µM, respectively. The results for the Emax in series [1], in series [8] and in series [6] were 305 ± 67%, 415 ± 61% and 594 ± 36%, respectively. The “Hill-coefficient (nH)” value in series [1] is listed as 1.7 ± 0.5; in series [8] (α1β3γ2S) it was 1.4 ± 0.2; in series [6] it was 1.3 ± 0.2. The “effect on locomotor activity vs control” value in series [4] (any tested dose i.p.) is “did not reveal any significantly different behavior”. Moreover, the “effect on PTZ-induced seizure threshold vs diluent-treated controls” value in series [7] (any tested dose i.p.) is recorded as “did not significantly differ”.

As to `CCNC(=O)/C(C)=C/[C@@H]1CC[C@@H](C)[C@H]2CCC(C)=C12` [VA-EA, (E)-3-((4S,7R,7aR)-3,7-dimethyl-2,4,5,6,7,7a-hexahydro-1H-inden-4-yl)-N-ethyl-2-methylacrylamide], the EC50 in series [1] was 51.4 ± 19.8 µM; in series [8], 27.2 ± 6.7 µM; in series [6], 11 ± 3.6 µM. For the same compound, the Emax came out at 458 ± 124% in series [1], 677 ± 64% in series [8] and 554 ± 49% in series [6]. Further, the “Hill-coefficient (nH)” value was found to be 1.6 ± 0.3 in series [1], 1.3 ± 0.2 in series [8] (α1β3γ2S) and 1.6 ± 0.3 in series [6]. For the same compound, in series [4] (any tested dose i.p.), the “effect on locomotor activity vs control” value is listed as “did not reveal any significantly different behavior”. The same compound had a PTZ-induced seizure threshold in series [7] (30 mg/kg i.p.) of 55.6 ± 0.4 mg/kg PTZ.

Take `CNC(=O)/C(C)=C/[C@@H]1CC[C@@H](C)[C@H]2CCC(C)=C12` [VA-MA, (E)-3-((4S,7R,7aR)-3,7-dimethyl-2,4,5,6,7,7a-hexahydro-1H-inden-4-yl)-N,2-dimethylacrylamide]: the EC50 in series [1] amounted to 58.1 ± 16.5 µM; in series [8], 12.7 ± 0.9 µM; in series [6] it was 9.1 ± 1.4 µM. For the same compound, the Emax was found to be 387 ± 56% in series [1] and 917 ± 36% in series [6]. Also, the “Hill-coefficient (nH)” value is on record as 1.6 ± 0.3 in series [1], 1.5 ± 0.1 in series [8] (α1β3γ2S) and 1.5 ± 0.1 in series [6]. Besides, in series [4] (30 mg/kg i.p.), the “total distance covered” value was 29.7 ± 2.0 m. Also, the figures for the “effect on locomotor activity vs control” value in series [4] (doses ≥10 mg/kg i.p.) and in series [4] (low doses (≤10 mg/kg) i.p.) were “reduced locomotion” and “did not affect locomotor activity”, respectively. The PTZ-induced seizure threshold in series [7] (10 mg/kg i.p.) is on record as 50.4±1.4 mg/kg PTZ; in series [7] (30 mg/kg i.p.) it was 63.6 ± 2.5 mg/kg PTZ.

Turning to `CC1=C2[C@H](/C=C(\C)c3nnn[nH]3)CC[C@@H](C)[C@H]2CC1` [VA-TET, 5-((E)-1-((4S,7R,7aR)-3,7-dimethyl-2,4,5,6,7,7a-hexahydro-1H-inden-4-yl)prop-1-en-2-yl)-1H-tetrazole], the EC50 worked out at 23.5 ± 10.9 µM in series [1], 6 ± 1 µM in series [8] and 34.1 ± 6.3 µM in series [6]. Besides, the results for the Emax in series [1] and in series [8] were 176 ± 43% and 668 ± 57%, respectively. The “Hill-coefficient (nH)” value in series [1] was determined as 1.8 ± 0.6; in series [8] (α1β3γ2S) it was 1.1 ± 0.1; in series [6], 1.0 ± 0.1. Moreover, the “increase in potency on β3-containing receptors compared with VA” value in series [8] (EC50 ratio VA / VA-TET, α1β3γ2S) is “approximately threefold”. Besides, the “total distance covered” value in series [4] (30 mg/kg i.p.) is listed as 19.2 ± 2.1 m. In addition, the “effect on locomotor activity vs control” value in series [4] (doses ≥10 mg/kg i.p.) is listed as “reduced locomotion”; in series [4] (low doses (≤10 mg/kg) i.p.), “did not affect locomotor activity”. The compound further came in with a PTZ-induced seizure threshold in series [7] (0.3 mg/kg i.p.) of 47.3 ± 0.5 mg/kg PTZ. The “effect on PTZ-induced seizure threshold” value in series [7] (doses ≥1 mg/kg i.p.) is given as “lost its anticonvulsive properties”.
